# Only some compounds are listed: those with a hit (about 3.9% of all), similar ones and a draw of the others.
# m5-HT2A agonist: mouse HTR2A agonism via beta-arrestin recruitment; CHO-K1 mHTR2A beta-arrestin complementation, luminescence; percent of 30 µM serotonin response; activation, % at 7.6 µM; 360,000 tested, 0.66% active; AID 624169; P35363;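 active means activation above a run cutoff, the mean activation of all tested compounds plus 3 SD, cut at about 14% in these data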;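 further: 0% = plate median of compound wells and 100% = 30 µM serotonin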
# M1 ag: human M1 muscarinic receptor agonism | CHO-K1 hM1, Fluo-8 calcium fluorescence, agonist mode; 0% DMSO, 100% acetylcholine EC100 | activation, % at 3 µM | AID 588814 | 360,000 tested, 0.33% active;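 active means activation above the run's mean compound activation plus 3 SD, cut at about 16% in these data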;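 further: peak over basal fluorescence ratio within a 140 s kinetic read after compound addition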
# TAAR1 antag: human TAAR1 antagonism | AID 624466 | inhibition, % at 3 µM | Q96RJ0 | 360,000 tested, 1.5% active | CHO RD-HGA16 TAAR1, Fluo-8 calcium fluorescence, antagonist;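 active means inhibition above a per-plate cutoff, the mean inhibition of test compounds on that plate plus 3 SD, cut at about 49% in these data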;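 further: 0% = DMSO plus EC80 beta-PEA response and 100% = DMSO alone without agonist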
# Target sequence (Q96RJ0 whole entry, looked up): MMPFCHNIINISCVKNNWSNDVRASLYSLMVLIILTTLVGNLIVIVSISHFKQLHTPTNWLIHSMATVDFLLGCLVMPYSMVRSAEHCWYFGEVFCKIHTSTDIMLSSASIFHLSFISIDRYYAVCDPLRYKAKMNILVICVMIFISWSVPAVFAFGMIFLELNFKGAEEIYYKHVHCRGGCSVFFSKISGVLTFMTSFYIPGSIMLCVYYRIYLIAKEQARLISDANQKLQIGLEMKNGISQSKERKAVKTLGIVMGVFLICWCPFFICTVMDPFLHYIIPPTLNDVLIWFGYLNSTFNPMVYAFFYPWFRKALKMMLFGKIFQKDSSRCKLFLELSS
#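 Assay system: RD-HGA16 CHO cells with stable hTAAR1 and Gα16 / Reagent: EC80 β-phenethylamine stimulus / Doses: 3 µM, single point / Timing: dye loading 75 min at 37 °C, then 30 min room temperature / Measured by: Fluo-8 intracellular calcium dye fluorescence, real-time kinetic reads / Controls: vehicle wells and EC80 agonist wells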
# M1 antag: human CHRM1 antagonism; P11229; CHO-K1 hM1, Fluo-8 calcium fluorescence, ACh EC80 antagonist; inhibition, % at 3 µM; 360,000 tested, 1.3% active;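 active means percent inhibition above its own plate's cutoff, namely the mean of that plate's compound wells plus 3 SD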;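 further: peak over basal fluorescence ratio during 140 s after agonist addition; 0% = ACh EC80 plus DMSO and 100% = DMSO alone without agonist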
# CHRM1 PAM: potentiates human M1 receptor response to acetylcholine | activation, % at 3 µM | P11229 | 360,000 tested, 0.088% active | AID 588819 | CHO-K1 hM1, Fluo-8 calcium fluorescence, ACh EC20; 0% = ACh EC20, 100% = maximal ACh; in the data active means activation above about 19%, passing the limit was not always enough
# TAAR1 agonist: human TAAR1 agonism. Q96RJ0. CHO RD-HGA16 TAAR1, Fluo-8 calcium fluorescence; vehicle wells 0%, saturating PEA agonist 100%. activation, % at 3 µM. 360,000 tested, 0.99% active. AID 624467;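 active means activation above the mean activation of all test compounds in the run plus 3 SD, cut at about 38% in these data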
#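 Signal – calcium-sensitive Fluo-8 signal, excitation 470-495, emission 515-575 nm · System – RD-HGA16 (CHO) cells co-expressing Gα16 and hTAAR1 · Incubation – 17-24 h seeding, 75 min 37 °C dye, 30 min RT · Compound dosing – 3 µM single concentration · Repeats – no replicates (n 1)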
# * hit, by the source's call; x = not tested or not shown.
SMILES,m5-HT2A agonist,M1 ag,TAAR1 antag,M1 antag,CHRM1 PAM,TAAR1 agonist
Cc1c(C(=O)NCc2ccc3c(c2)OCO3)oc2ccc(S(=O)(=O)N3CCCCC3)cc12,-1,-2,29,28*,-16,21
CC1(C)CC(CCC(=O)NC(=S)Nc2ccccc2Cl)C(=O)O1 (stereo not drawn),0,-11,5,-4,7,3
CC(=O)N1c2ccccc2Sc2ccccc21,-2,-7,2,-12,16,2
CCN(CC)c1ccc(-c2sc(Nc3ccccc3)n[n+]2-c2ccc(F)cc2)cc1,-6,6,24,20,-6,49*
COc1ccc2cc(C(=O)C3CCCN(Cc4cccc(C)n4)C3)ccc2c1 (stereo not drawn),-8,-7,4,60*,-27,3
O=C(NCCCN1CCOCC1)c1ccc(Sc2ccccc2Cl)c([N+](=O)[O-])c1,-10,-11,-1,31*,-26,10
CNc1nc(-c2ccc3c(c2)CCN3C(=O)c2ccccc2F)cs1,-5,-14,53*,-1,-3,2
Clc1c(Cl)c(Cl)c2n[nH]nc2c1Cl,18*,0,-10,3,-4,18
CCCCC[C@H]1CN(Cc2ccc(OC)cc2)C(=O)[C@@H]1CC(=O)NCc1ccccc1,-1,0,29,9,2,16
O=C(CCc1nc2ccccc2c(=O)[nH]1)Nc1nnc(SCc2ccc(F)cc2)s1,-6,-1,-2,-9,5,0
CCOc1ccc(CN2CCN(c3ncnc4scc(-c5ccccc5)c34)CC2)cc1,-6,22*,-29,9,-6,1
CCOC(=O)N1CCC(N2CCN(C3CCCC3)C(CCO)C2)CC1 (stereo not drawn),5,-13,-14,47*,-35,8
C=CCn1c2ccccc2c2nnc(SCCN3CCCCC3)nc21,-7,-10,-17,53*,-29,4
OC[C@@H]1CN(CCN2CCOCC2)C[C@H](n2cnc3c(NCc4ccc(F)cc4)ncnc32)O1,3,7,-2,-27,23,1
Cc1ccc(C2=NCCn3c2c2ccc(C(F)(F)F)cc2[n+]3[O-])cc1,6,4,-8,-2,9,11
CC(OC(=O)c1ccc(O)cc1)C(=O)Nc1ccc(Oc2ccccc2)cc1 (stereo not drawn),-10,-6,49*,-2,-8,3
CC(C)(C)c1ccc(-n2ncc3c2CCCC3NC(=O)c2ccncc2)cc1 (stereo not drawn),-3,-4,-4,62*,-19,0
CCc1cc(=O)oc2c(C)c(OC(C)C(=O)NCCCN3CCOCC3)ccc12 (stereo not drawn),7,-5,-2,-12,6,1
Cc1cc(C)cc(NC(=O)c2ccc(Cn3nc(C)c(Cl)c3C)o2)c1,0,3,54*,15,-10,29
O=C(O)CCC(=O)NCCc1cccc(Cl)c1,2,-6,6,0,10,38*
C[C@@H]1ON(C)[C@H]2C[C@H]3c4[nH]c5c(-c6ccccc6)cccc5c4CCN3C(=O)[C@@H]12,x,x,28,x,x,7
Cc1ccc(Sc2ccc(NC(=O)CCN3C(=O)NC4(CCCC4)C3=O)cc2)c(C)c1,-10,-5,45,35*,-14,25
CN(C)CCCC1(O)c2ccccc2C=Cc2ccccc21,-4,-5,3,73*,-22,5
COCCNC(=O)C(c1ccc(C)cc1)N(C(=O)CCC(=O)Nc1ccccn1)c1ccccc1C (stereo not drawn),4,-2,3,-9,17,-1
ONC(=Nc1ccccc1Cl)c1c(F)cccc1F,1,-1,-25,-20,15,6
SMILES,m5-HT2A agonist,M1 ag,TAAR1 antag,M1 antag,CHRM1 PAM,TAAR1 agonist
Cn1c(-c2ccc3c(c2)OCO3)cnc1NCc1cccc(Cl)c1,-3,-5,x,74*,-21,x
CCN1C(=O)[C@H]2[C@@H](c3ccc(-c4ccc5c(c4)OCO5)c(OC)c3)N[C@@](C)(C(=O)OC)[C@H]2C1=O,3,-1,8,-18,14,13
COc1ccccc1NC(=O)Cn1nnc(-c2ccccc2NS(=O)(=O)c2ccccc2)n1,2,-2,57*,24,-9,3
Cc1ccc(Cl)cc1-c1cc(C(=O)NCc2cc(C(F)(F)F)cc(C(F)(F)F)c2)[nH]n1,-5,-3,20,47*,-24,3
CCOC(=O)C1CCCN(C(=S)NC2CCCC2)C1 (stereo not drawn),7,51*,-3,3,-19,12
O=C(O)C1=CC[C@@H](c2ccc(Cl)cc2)N(S(=O)(=O)c2ccc(Cl)cc2)[C@H]1c1ccccc1,10,-7,26,5,6,-1
Nc1nc(N2CCN(c3ccccn3)CC2)nc2ccccc12,-10,-9,8,36*,-29,0
O=C(Cc1c[nH]c2ccccc12)Nc1ccc(Nc2cccnc2)c(-c2ccc(OC(F)(F)F)cc2)c1,x,x,44,x,x,5
O=C(CCNC(=O)c1ccc([N+](=O)[O-])cc1)Nc1ccc(F)cc1F,5,-2,-9,6,-6,2
COc1cccc(C(c2sc3ncnn3c2O)N2CC(C)OC(C)C2)c1 (stereo not drawn),-3,-3,0,-5,-2,1
CCC(C(=O)NC1CCCCCC1)c1ccccc1 (stereo not drawn),-3,-8,-38,1,-4,3
Cc1nn(-c2ccc(NC(=O)c3ccncc3)cc2)c(C)c1Cl,3,2,38,32*,-20,19
CCCCN1C[C@H](COC(=O)CCC)Oc2cccc(F)c2S1(=O)=O,7,-6,10,3,2,0
CC(=O)Nc1sc2c(c1C(c1ccccn1)N1CCCC1)CCCC2 (stereo not drawn),3,4,-12,14,-6,-1
CN1CCN(C(=O)c2ccccc2N(Cc2ccccc2)S(=O)(=O)c2ccccc2)CC1,-1,28*,0,3,-7,4
Cn1cc(CNCc2ccc(OC(F)(F)F)cc2)c(-c2ccc3c(c2)OCCO3)n1,0,5,-13,33*,-10,9
O=C(c1ccc2c(c1)OCO2)N1CCN(S(=O)(=O)c2ccc(Cl)cc2)CC1,-3,-10,-5,0,0,3
Cc1ccccc1/C=N/NC(=O)c1cccnc1,5,3,6,-34,27*,1
Cc1ccc(S(=O)(=O)Nc2c(NC3CCCCC3)c3ccccc3oc2=O)cc1C,5,-3,29,8,-5,0
Cc1noc(C)c1CSCC(=O)Oc1ccc(N(C)S(=O)(=O)c2ccc(Cl)cc2)cc1,3,-1,53*,4,-2,5
Cc1ccccc1C(=O)NC1CCN(CC(=O)Nc2ccc(Br)cc2)CC1,-5,-1,2,-16,12,0

# Screens: PubChem BioAssay, The Scripps Research Institute Molecular Screening Center
